The test system of assay [1] is patients with conventional, treatment-resistant depression. Conditions: single infusion of sub-anesthetic dose; cited from earlier work.
Assay [2] concerns C57BL/6J mice, corticosterone model of depression. The assay can be described thus: Forced swim test, corticosterone model. The assay is classed as in vivo, mouse. Conditions: corticosterone 20 mg/kg s.c. daily for 21 days. The method in brief:
(§1)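 C57BL/6J mice, 4–5 weeks old, equal numbers male and female. Corticosterone emulsified in propylene glycol given s.c. daily between 10:00 and 12:00 for 21 days; controls got vehicle. Test compound then given i.p. (1 or 10 mg/kg; in one series 1 mg/kg with testing 12 hours later, n = 9 per group). Mice acclimated to the testing room for 30 min.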

Assay [3] shares this test system. The experiment in a line: Sucrose preference test, corticosterone model. Conditions: corticosterone 20 mg/kg s.c. daily for 21 days. The assay is classed as in vivo, mouse. The procedure, abridged:
as §1

The test system is the same in assay [4]. The experiment in a line: Tail suspension test, corticosterone model. The assay is classed as in vivo, mouse. To be noted: corticosterone 20 mg/kg s.c. daily for 21 days. The method in brief: as §1
For assay [5], the system named is insulin receptor signaling. The assay can be described thus: Insulin-induced Akt-S6K signaling in primary hippocampal neurons. The assay is classed as cell-based, mouse. Conditions: insulin 1 μg/mL, 20 min. The method in brief: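 Primary murine hippocampal neurons were pre-treated 20 min with test compound (0.2 µM) or vehicle, then with insulin (1 μg/mL) for 20 min. Cells were lysed in ice-cold RIPA for 30 min and centrifuged. Equal protein was run on SDS-PAGE and blotted to PVDF, blocked in 5% milk/TBS-T, then probed overnight at 4°C with primary antibodies and HRP secondaries. Data are mean ± SD.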

Assay [6] relates to Akt, GSK3α/β, S6K, S6 phosphorylation in primary murine hippocampal neurons. The assay is classed as cell-based, mouse. To be noted: K252a 200 nM or LY294002 1 μM for 1 hour, then Syn3 0.2 μM, BDNF 25 ng/mL 20 min; n = 5.
Assay [7] concerns primary murine hippocampal neurons. The experiment in a line: Synaptic density. The assay is classed as cell-based, mouse. To be noted: K252a 200 nM or LY294002 1 μM, Syn3 0.2 μM, BDNF 25 ng/mL 24 hours; n = 20 neurons.
Assay [8] has the same test system. The assay can be described thus: PSD-95 puncta formation in vitro. The assay is classed as cell-based, mouse. Conditions: for effect of inhibitor on the effects of Syn3 (PSD-95 puncta): K252a 200 nM or LY294002 1 μM for 1 hour; for effect of inhibitor on the effects of Syn3 (PSD-95 puncta) / BDNF+Syn3–induced PSD-95 puncta formation with inhibitor: then Syn3 0.2 μM, BDNF 25 ng/mL 24 hours; for BDNF+Syn3–induced PSD-95 puncta formation with inhibitor: K252a 200 nM or LY294002 1 μM, n = 20 neurons. The procedure, abridged: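 Primary murine hippocampal neurons were pretreated with test compound (0.2 µM) for 20 min, some first with K252a (200 nM) or LY294002 (1 µM) for 1 hour, then given BDNF for 24 hours. Cells were fixed in 4% paraformaldehyde for 15 min and blocked in 0.3% Triton X-100/5% goat serum. Primary antibody ran overnight at 4°C, secondary 2 hours at room temperature. Puncta were counted per 10-µm second-order dendrite 35–45 µm from the soma.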

Assay [9] has the same test system. The experiment in a line: Dendritic spine density. The assay is classed as cell-based, mouse. To be noted: K252a 200 nM or LY294002 1 μM, Syn3 0.2 μM, BDNF 25 ng/mL 24 hours; n = 15 neurons.
For the next assay, the system named is TrkB signaling. To be noted: cited from earlier work.
Assay [10] has as its system autophagy, BDNF-mTOR signaling pathway. To be noted: through the BDNF-mTOR signaling pathway; cited from earlier work.
Assay [11] deals with platelet-derived growth factor (PDGF) receptor signaling. The assay can be described thus: PDGF-induced Akt-S6K signaling in primary hippocampal neurons. It counts as cell-based, mouse. To be noted: PDGF-BB 25 ng/mL, 20 min.
Assay [12] deals with primary murine hippocampal neurons. The assay can be described thus: Sholl analysis of dendritic complexity/neurite outgrowth. Conditions: BDNF 25 ng/mL, 24h; n = 26 neurons. It counts as cell-based, mouse.

The text below walks through data of article PMC11223518 (Science signaling, 2024).

In the case of `CNC1(c2ccccc2Cl)CCCCC1=O` (centres unmarked) [ketamine], in assay [1], the “antidepressant effects in patients” value is reported as “produces rapid antidepressant effects in patients with conventional, treatment-resistant depression”.
As for `C[C@]12C[C@H](O)[C@H]3[C@@H](CCC4=CC(=O)CC[C@@]43C)[C@@H]1CC[C@@H]2C(=O)CO` [corticosterone], the “immobility time (effect of inducer), forced swim test” value in [2] was “increased immobility time”. In addition, in [3], the “sucrose intake (effect of inducer)” value is on record as “decreased sucrose intake”. Moreover, the “immobility time (effect of inducer), tail suspension test” value in assay [4] is “increased immobility time”.
Regarding insulin: recombinant insulin, the “Akt and S6K phosphorylation” value in assay [5] was “increased Akt and S6K phosphorylation”.
For `COC(=O)[C@@]1(O)C[C@H]2O[C@]1(C)n1c3ccccc3c3c4c(c5c6ccccc6n2c5c31)C(=O)NC4` [K252a], in assay [6], the “BDNF plus Syn3 stimulation of Akt and S6K phosphorylation with inhibitor” value is given as “blocked”. Besides, the “effect of Syn3 on synaptic density with inhibitor” value in assay [7] is reported as “blocked the effect of Syn3 on synaptic density”. In addition, in assay [8], the “effect of inhibitor on the effects of Syn3 (PSD-95 puncta)” value is recorded as “blocked the effects of Syn3” and the “BDNF+Syn3–induced PSD-95 puncta formation with inhibitor” value is given as “reversed”. The “density of dendritic spines, BDNF + Syn3 with inhibitor” value in [9] was “reversed”.
Turning to `O=c1cc(-c2ccccc2)oc2c(O)c(O)ccc12` [7,8-DHF, 7,8-dihydroxyflavone], in the assay with TrkB signaling, the “TrkB signaling and antidepressant responses” value was “stimulates TrkB signaling and promotes rapid antidepressant responses”.
Consider `O=c1cc(N2CCOCC2)oc2c(-c3ccccc3)cccc12` [LY294002], for which the “BDNF plus Syn3 stimulation of Akt and S6K phosphorylation with inhibitor” value in assay [6] is “blocked”. Also, the “effect of Syn3 on synaptic density with inhibitor” value in [7] is on record as “blocked the effect of Syn3 on synaptic density”. Also, in [8], the “effect of inhibitor on the effects of Syn3 (PSD-95 puncta)” value is on record as “blocked the effects of Syn3” and the “BDNF+Syn3–induced PSD-95 puncta formation with inhibitor” value was “reversed”. For the same molecule, the “density of dendritic spines, BDNF + Syn3 with inhibitor” value in assay [9] is “reversed”.
On to `CN[C@]1(c2ccccc2Cl)CCCCC1=O` [esketamine], for which, in assay [10], the autophagy entry is reported as “acts to inhibit autophagy”.

B1: PDGF: recombinant platelet-derived growth factor (protein, UniProt P01127 82-190, looked up)
Platelet-derived growth …: SLGSLTIAEPAMIAECKTRTEVFEISRRLIDRTNANFLVWPPCVEVQRCSGCCNNRNVQCRPTQVQLRPVQVRKIEIVRKKPIFKKATVTLEDHLACKCETVAAARPVT
As to B1, the “Akt and S6K phosphorylation” value in assay [11] was “increased Akt and S6K phosphorylation”.

B2: brain-derived neurotrophic factor (protein, UniProt P23560 19-247, looked up)
Neurotrophic factor BDNF …: APMKEANIRGQGGLAYPGVRTHGTLESVNGPKAGSRGLTSLADTFEHVIEELLDEDQKVRPNEENNKDADLYTSRVMLSSQVPLEPPLLFLLEEYKNYLDAANMSMRVRRHSDPARRGELSVCDSISEWVTAADKKTAVDMSGGTVTVLEKVPVSKGQLKQYFYETKCNPMGYTKEGCRGIDKRHWNSQCRTTQSYVRALTMDSKKRIGWRFIRIDTSCVCTLTIKRGR
As for B2, the “number of PSD-95 puncta” value in [8] (BDNF 25 ng/mL, 24h) was “increased the number of PSD-95 puncta”. For the same molecule, the “dendritic complexity and number of neurite crossings” value in assay [12] was “significantly enhanced dendritic complexity and the number of neurite crossings”.
